Data published in PubChem BioAssay AID1027 (Sanford-Burnham Center for Chemical Genomics, 2008).
The whole screen tested about 200,000 compounds, of which fewer than 10 were called active.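 Rule for the calls: active = luciferase activation factor, scaled between plate controls, of at least 2 with compound at 10 µM; inactive = the rest.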 Not all results are given here.

The compounds below were run against Luciferin 4-monooxygenase (Photinus pyralis) (UniProt P08659) (assay: FLuc activators, initial screening, artefact control for FLuc-dependent activation tests, biochemical, ATPlite luminescence (AID 1027)). Conditions: ATPlite luciferase biochemical, 10 min, at 10 µM, active compounds read high, 0 = ATP-free wells, 1 = DMSO control.
Procedure, shortened: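 Material: Luciferase/luciferin reagent mix | Doses: Test compounds dosed from 2 mM stocks in 100% DMSO | Timing: 10 min incubation after luciferase reagent addition, room temperature | Measured by: Luminescence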

Sequence of Luciferin 4-monooxygenase (Photinus pyralis) (P08659 whole entry, looked up): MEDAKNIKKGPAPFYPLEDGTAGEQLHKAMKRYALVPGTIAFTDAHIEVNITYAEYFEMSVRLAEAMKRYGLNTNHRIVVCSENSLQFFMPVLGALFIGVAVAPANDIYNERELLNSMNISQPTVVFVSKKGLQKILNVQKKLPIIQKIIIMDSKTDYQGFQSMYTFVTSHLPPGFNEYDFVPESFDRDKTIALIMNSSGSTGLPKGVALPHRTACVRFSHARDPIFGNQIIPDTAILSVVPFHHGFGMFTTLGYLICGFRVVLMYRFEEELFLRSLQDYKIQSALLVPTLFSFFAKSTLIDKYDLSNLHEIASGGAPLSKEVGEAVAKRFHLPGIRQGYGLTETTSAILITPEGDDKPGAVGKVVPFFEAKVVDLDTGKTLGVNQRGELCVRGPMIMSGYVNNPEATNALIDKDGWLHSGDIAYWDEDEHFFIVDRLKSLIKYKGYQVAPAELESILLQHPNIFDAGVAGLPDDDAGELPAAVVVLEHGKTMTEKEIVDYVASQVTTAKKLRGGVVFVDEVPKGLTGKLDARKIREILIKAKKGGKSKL

Activation factor, inactive:
O=C(O)CC(Cc1ccccc1)C(=O)Nc1ccc([N+](=O)[O-])cc1 (centres undefined) 1.1
CCC1CCCCN1C(=S)Nc1ccc(C(C)=O)cc1 (centres undefined) 1
Cc1ccc(C)c(NC2=NCC(=O)N2c2ccc3c(c2)OCCO3)c1 1.1
COc1ccc(C(=O)Nc2ccc3nc(N4CCCCC4)cc(C)c3c2)cc1OC 1.1
NC(=O)c1ccccc1N(Cc1ccccc1)S(=O)(=O)c1ccccc1 1
Cc1cccc(N2CCC(NCc3c(C(=O)N4CCCCC4)nc4c(C)cccn34)CC2)c1 1
COc1ccc(CCC(=O)OCC(=O)Nc2ccc(C)c(S(=O)(=O)N(C)C)c2)cc1 1
Cc1cccc(N2C(=O)SC(SC(=Nc3ccccc3)Nc3ccccc3)C2=O)c1 (centres undefined) 1
Cc1ccc(C(=O)N/C(=C\c2cccs2)C(=O)NCCc2ccccn2)cc1C 1
COc1cccc(CC2(CO)CCCN(CC3=Cc4cc(OC)ccc4OC3)C2)c1 (centres undefined) 1.1
Cc1ccc2[nH]c(C)c(CCNC(=O)NC3CCCCC3)c2c1 1
S=C(Nc1cccc(Br)c1)N1CCn2cccc2C1c1cccnc1 (centres undefined) 1.1
NS(=O)(=O)c1ccc(N2C(=O)C3C4CC(C(Br)C4Br)C3C2=O)cc1 (centres undefined) 1
CCc1ccc(C2N3CC4([N+](=O)[O-])CN2CC([N+](=O)[O-])(C3)C4(C)C)cc1 (centres undefined) 1.1
Cc1nnc(SC(C)C(=O)Nc2ccc(S(=O)(=O)NC3CCCCC3)cc2)s1 (centres undefined) 1.1
Cc1ccc(C(=O)NC(=S)NCCN2CCOCC2)cc1 1.1
CC(CO)N1CCS(=O)(=O)CC1 (centres undefined) 1.1
CC1CCCN(CCOCCOc2ccccc2-c2ccccc2)C1 (centres undefined) 1
Cc1noc(C)c1CCC(=O)O 1
CCC1CCCCN1C(=O)CSc1nc2c(c(=O)n(C)c(=O)n2C)n1C (centres undefined) 1
C=C(C)c1cccc(C(C)(C)NC(=O)NC2CCCC2)c1 1
COc1ccc(CCCc2nnc(SCc3nc4ccccc4c(=O)[nH]3)n2C)cc1 1.1
CCOC(=O)N1CCN(CCC(=O)Nc2cc(OC)ccc2OC)CC1 1
Cc1ccc2nc(-c3ccc(NC(=O)CN(C)S(=O)(=O)c4ccccc4)cc3)sc2c1 0.7
CC(C)(C)c1ccc(/C=C/C(=O)NC2CCS(=O)(=O)C2)cc1 (centres undefined) 0.9
O=C(COC(=O)c1ccccc1)Nc1cccc(S(=O)(=O)N2CCOCC2)c1 1.1
NS(=O)(=O)c1ccc(CNC(=O)c2ccc(Cl)cc2[N+](=O)[O-])cc1 1
CCn1cc(/C=C2/SC(=S)NC2=O)c(C)n1 0.8
COc1cccc(NC(=O)c2nn(-c3ccc(OC)cc3OC)c(=O)c3ccccc23)c1 1
COc1cc(SC#N)ccc1N=Cc1c(C)[nH]n(-c2ccc(C)cc2)c1=O 0.9
CCN=C1S/C(=C\c2cc(Br)ccc2OCC(=O)OCC)C(=O)N1CC 1
CCc1cccc2c(=O)c(C(=O)NCCCOC)c[nH]c12 1
CS(=O)(=O)N(CC(=O)N1CCCC1)Cc1ccccc1 1.1
O=C(NCCNc1ccc([N+](=O)[O-])cc1)c1cccc2c(Br)cccc12 1
Cc1ccc(SCCC(=O)NCc2ccccn2)cc1 1
Oc1ccc(Br)cc1C=Nc1ccc2[nH]ncc2c1 1
CN(CC(=O)Nc1ccc(S(=O)(=O)N2CCCC2)cc1)Cc1ccc(Cl)c(Cl)c1 1
CC(=O)n1c(C=Nc2ccccc2)c(O)c2ccccc21 0.4
CC1Cc2ccccc2N1C1=CC(=O)CC(C)(C)C1 (centres undefined) 1.1
Cc1c(NC(=O)CCC2CCCCC2)cc(C(=O)N2CCOCC2)cc1[N+](=O)[O-] 1.1
CCOCCCNCc1cc(Br)ccc1OCC 1
O=C(CSc1ccccn1)Nc1nc2c(ccc3ccccc32)s1 1.1
CCOc1ccc2nc(NC(=O)c3cc([N+](=O)[O-])ccc3N3CCOCC3)sc2c1 1
COc1ccc(-c2nc(CN3CCN(c4ncccn4)CC3)c(C)o2)cc1C 1
O=C(O)c1ccc2c(c1)C(=O)N(NC(=O)c1ccc(O)cc1)C2=O 1.1
COC(=O)c1ccc(/C=N/OCC(=O)Nc2cc(F)ccc2F)cc1 1
CC(NC(=S)Nc1ccc(S(N)(=O)=O)cc1)c1ccc2c(c1)OCO2 (centres undefined) 1.1
Cc1ccc(NC(=S)N2CCN(c3ncccn3)CC2)cc1C 1.1
Cc1ccc(C(=O)O)cc1N1C(=O)CCCC1=O 1
Cn1cc(CN2CCCC(CO)C2)c(-c2ccc(Oc3ccccc3)cc2)n1 (centres undefined) 1.1
COC(=O)c1ccc(CSc2nnc(N)s2)o1 1
COc1ccc(CN2CCCC(C(=O)c3ccc(Cl)cc3)C2)cc1Cn1cncn1 (centres undefined) 1
O=C(CC1Nc2ccccc2NC1=O)Nc1ccccc1NC(=O)CC1Nc2ccccc2NC1=O (centres undefined) 0.9
CCN(CC(=O)NCCc1ccccc1)S(=O)(=O)c1ccc(C)cc1 1.1
Cc1nc(N2CCCCC2)sc1C=O 1
C=CCn1c(SCC(=O)CC(=O)OCC)nc2cc(C(=O)N3CCC(C(N)=O)CC3)ccc2c1=O 1
COC(=O)c1c(NC(C)=O)sc(C(=O)Nc2ccccc2OC)c1C 1
COc1cc(/C=N\NC(=O)c2nonc2N)c(OC)cc1Br 1
CCOC(=O)C1CCN(C(=O)/C=C/c2cc(OC)c(OC)c(OC)c2)CC1 1
COc1ccc(S(=O)(=O)NC(C)C)cc1C(=O)NC1CCCCC1 1.1
COc1ccccc1C1SCCN1C(=O)c1ccc([N+](=O)[O-])cc1 (centres undefined) 1
CSc1nc(-c2ccccc2)nc(C(Cl)Cl)n1 1.1
Cc1nc(-c2ccccc2)sc1C(=O)/C=C/N(C)C 0.9
COc1ccc(/C=C/C2=CC(C)(C)NC(=S)N2)c(OC)c1 1
